Test results reported in ChEMBL document CHEMBL1146725, “Discovery and SAR of potent, orally available and brain-penetrable 5,6-dihydro-4H-3-thia-1-aza-benzo[e]azulen- and 4,5-dihydro-6-oxa-3-thia-1-aza-benzo[e]azulen derivatives as neuropeptide Y Y5 receptor antagonists” (Bioorg Med Chem Lett, 2004).

How the values were obtained:
[1] = biological target: T1, Neuropeptide Y receptor type 5 (Homo sapiens, UniProt Q15761); experiment: (§1) In vitro binding affinity against human neuropeptide Y5 receptor
T1 sequence (Q15761 whole entry): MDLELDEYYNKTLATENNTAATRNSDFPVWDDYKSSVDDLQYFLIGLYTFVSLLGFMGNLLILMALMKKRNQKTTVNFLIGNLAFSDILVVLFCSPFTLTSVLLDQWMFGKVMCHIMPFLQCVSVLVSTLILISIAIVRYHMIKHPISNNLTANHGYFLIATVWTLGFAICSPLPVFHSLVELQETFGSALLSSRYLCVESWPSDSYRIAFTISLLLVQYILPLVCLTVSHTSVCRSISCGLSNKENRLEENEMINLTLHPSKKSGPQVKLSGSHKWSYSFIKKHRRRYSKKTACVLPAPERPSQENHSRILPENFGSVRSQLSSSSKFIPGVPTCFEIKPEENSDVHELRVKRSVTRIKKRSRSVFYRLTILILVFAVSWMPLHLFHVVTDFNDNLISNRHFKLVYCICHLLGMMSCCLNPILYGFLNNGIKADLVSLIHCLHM

[2] = biological target: T1, Neuropeptide Y receptor type 5; experiment: as §1; remark: listed apart in the source
Outline: (§2)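 Reported as IC50 (nM), each value the mean of three separate experiments.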

[3] = Concentration (30 mg/kg, p.o.) in rat hypothalamus after 2 hours; assay type: ADME, organism-based; conditions: hypothalamus, po
Outline: (§3)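 Male rats (RA238), fasted overnight, given 30 mg/kg by oral gavage (5 mL/kg) in 20% Cremophore EL/water (w/w). Plasma and hypothalamus were sampled at 2 and 6 h post-dose and levels measured by LC-MS. Values are the mean of 3-6 animals per time point, as µg/mL plasma and µg/g hypothalamus.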

[4] = Concentration (30 mg/kg, p.o.) in rat hypothalamus after 6 hours; assay type: ADME, organism-based; conditions: hypothalamus, po; outline: as §3
[5] = Concentration (30 mg/kg, p.o.) in rat plasma after 6 hours; assay type: ADME, organism-based; conditions: plasma, po; outline: as §3
[6] = Concentration (30 mg/kg, p.o.) in rat plasma after 2 hours; assay type: ADME, organism-based; conditions: plasma, po; outline: as §3
[7] = biological target: T1, Neuropeptide Y receptor type 5; experiment: In vitro binding affinity against human neuropeptide Y5 receptor measured as Ca+ response; outline: as §2
[8] = biological target: T2, Neuropeptide Y receptor type 5 (Rattus norvegicus, UniProt Q63634); experiment: In vitro binding affinity against rat neuropeptide Y5 receptor; outline: as §2
T2 sequence (Q63634 whole entry): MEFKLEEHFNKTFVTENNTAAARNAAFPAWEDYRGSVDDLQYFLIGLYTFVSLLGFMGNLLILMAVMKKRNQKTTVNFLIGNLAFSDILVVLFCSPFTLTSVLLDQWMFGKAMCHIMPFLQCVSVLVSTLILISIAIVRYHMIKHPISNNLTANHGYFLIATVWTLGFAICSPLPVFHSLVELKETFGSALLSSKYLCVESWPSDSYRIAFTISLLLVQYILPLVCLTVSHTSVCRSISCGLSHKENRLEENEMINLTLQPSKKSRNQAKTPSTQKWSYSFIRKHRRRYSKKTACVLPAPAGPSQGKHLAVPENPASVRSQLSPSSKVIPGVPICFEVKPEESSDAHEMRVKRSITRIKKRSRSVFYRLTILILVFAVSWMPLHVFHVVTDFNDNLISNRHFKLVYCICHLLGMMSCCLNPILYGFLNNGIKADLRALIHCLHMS

Compound: CCOCC(=O)N1CCC(CNc2nc3c(s2)CCOc2ccc(F)cc2-3)CC1
- IC50 [1]: 28 nM

Compound: O=C1CCCN1[C@H]1CC[C@H](CNc2nc3c(s2)CCCc2ccc(F)cc2-3)CC1
- IC50 [1]: 5 nM

Compound: CCCCC(=O)N1CCC(CNc2nc3c(s2)CCOc2cc(F)c(F)cc2-3)CC1
- IC50 [1]: 38 nM

Compound: O=C(c1ccccc1F)N1CCC(CNc2nc3c(s2)CCCc2ccc(F)cc2-3)CC1
- IC50 [1]: 20 nM

Compound: CS(=O)(=O)NC[C@H]1CC[C@H](Nc2nc(-c3ccc(F)cc3)cs2)CC1
- IC50 [1]: 23 nM

Compound: O=C(CN1CCCCC1)N1CCC(CNc2nc3c(s2)CCCc2ccc(Cl)cc2-3)CC1
- IC50 [1]: 7 nM

Compound: COC[C@@H]1CCCN1CC(=O)N1CCC(CNc2nc3c(s2)CCCc2ccc(F)cc2-3)CC1
- IC50 [1]: 3 nM

Compound: O=C(CN1CCCCC1)N1CCC(CNc2nc3c(s2)CCCc2ccccc2-3)CC1
- IC50 [1]: 6 nM

Compound: CC(C)C(=O)N1CCC(CNc2nc3c(s2)CCOc2cc(Cl)c(F)cc2-3)CC1
- IC50 [1]: 99 nM

Compound: Cc1ccc2c(c1)-c1nc(NCC3CCN(C(=O)[C@@H]4CCCO4)CC3)sc1CCO2
- IC50 [1]: 17 nM

Compound: CC(=O)N1CCC(CNc2nc3c(s2)CCOc2ccc(F)cc2-3)CC1
- IC50 [2]: 69 nM

Compound: CC(C)C(=O)N1CCC(CNc2nc3c(s2)CCCc2ccc(F)cc2-3)CC1
- IC50 [1]: 2 nM

Compound: COCC(=O)N1CCC(CNc2nc3c(s2)CCOc2ccc(F)cc2-3)CC1
- IC50 [2]: 37 nM

Compound: O=C(CN1CCOCC1)N1CCC(CNc2nc3c(s2)CCCc2ccc(F)cc2-3)CC1
- IC50 [1]: 2 nM

Compound: COc1ccc2c(c1)-c1nc(NCC3CCN(C(=O)CCN4CCCCC4)CC3)sc1CCO2
- IC50 [1]: 2460 nM

Compound: CC(=O)C1(c2ccccc2)CCC(CC(=O)Nc2nc3c(s2)CCCc2ccc(F)cc2-3)CC1 (configuration not stated)
- IC50 [1]: 15 nM

Compound: O=C(N[C@H]1CC[C@H](CNc2nc3c(s2)CCCc2ccc(F)cc2-3)CC1)c1cccs1
- IC50 [1]: 15 nM

Compound: Nc1nc2c(s1)-c1ccccc1Sc1ccccc1-2
- IC50 [1]: 1800 nM

Compound: O=C(N[C@H]1CC[C@H](CNc2nc3c(s2)CCCc2ccc(F)cc2-3)CC1)C1CC1
- IC50 [1]: 6 nM

Compound: O=C(C1CCOC1)N1CCC(CNc2nc3c(s2)CCCc2ccc(F)cc2-3)CC1 (configuration not stated)
- concentration at 2 h [3]: 1220 ng/g
- concentration at 6 h [4]: 440 ng/g
- concentration at 6 h [5]: 140 ng/mL
- IC50 [1]: 1 nM
- concentration at 2 h [6]: 540 ng/mL

Compound: O=C(CN1CCCCC1)N1CCC(CNc2nc3c(s2)CCCc2ccc(F)cc2-3)CC1
- concentration at 2 h [3]: 1170 ng/g
- concentration at 6 h [4]: 620 ng/g
- concentration at 6 h [5]: 130 ng/mL
- IC50 [1]: 4 nM
- concentration at 2 h [6]: 240 ng/mL

Compound: COC(=O)N[C@H]1CC[C@H](CNc2nc3c(s2)CCCc2ccc(F)cc2-3)CC1
- IC50 [1]: 2 nM

Compound: CCCCC(=O)N1CCC(CNc2nc3c(s2)CCOc2ccc(OC)cc2-3)CC1
- IC50 [1]: 17 nM

Compound: CCCCC(=O)N1CCC(CNc2nc3c(s2)CCOc2ccc(F)cc2-3)CC1
- concentration at 2 h [3]: 2230 ng/g
- concentration at 6 h [4]: 260 ng/g
- concentration at 6 h [5]: 70 ng/mL
- IC50 [1]: 7 nM
- IC50 [7]: 100 nM
- IC50 [8]: 6 nM
- concentration at 2 h [6]: 740 ng/mL

Compound: CN(C)CC(=O)N[C@H]1CC[C@H](CNc2nc3c(s2)CCCc2ccc(F)cc2-3)CC1
- IC50 [1]: 81 nM

Compound: Cc1ccc2c(c1)-c1nc(NCC3CCN(C(=O)COC(C)C)CC3)sc1CCO2
- IC50 [1]: 21 nM

Compound: CC(=O)N1CCC(CNc2nc3c(s2)CCCc2ccc(F)cc2-3)CC1
- concentration at 2 h [3]: 3700 ng/g
- concentration at 6 h [4]: 290 ng/g
- concentration at 6 h [5]: 70 ng/mL
- IC50 [1]: 2 nM
- IC50 [7]: 254 nM
- concentration at 2 h [6]: 950 ng/mL

Compound: COCCCNCC(=O)N1CCC(CNc2nc3c(s2)CCCc2ccc(F)cc2-3)CC1
- IC50 [1]: 15 nM

Compound: CN(C)S(=O)(=O)NC[C@H]1CC[C@H](Nc2nc3c(s2)CCSc2ccc(F)cc2-3)CC1
- IC50 [1]: 3 nM

Compound: CCOC(=O)N1CCC(CNc2nc3c(s2)CCCc2ccc(F)cc2-3)CC1
- IC50 [1]: 4 nM

Compound: CCOCC(=O)N1CCC(CNc2nc3c(s2)CCOc2ccc(C)cc2-3)CC1
- IC50 [1]: 18 nM

Compound: CCCCC(=O)N1CCC(CNc2nc3c(s2)CCOc2cc(F)c(Cl)cc2-3)CC1
- IC50 [1]: 20 nM

Compound: O=C(C1CC1)N1CCC(CNc2nc3c(s2)CCCc2ccc(F)cc2-3)CC1
- IC50 [1]: 2 nM
